Data as given in ChEMBL document CHEMBL4251693, “Indolylmaleimide Derivative IM-17 Shows Cardioprotective Effects in Ischemia-Reperfusion Injury” (ACS Med Chem Lett, 2018).
Active and inactive are the calls of the source. No cut-off for these calls is given here. Peptide text beside a SMILES is read from it. * marks the point of attachment. Cbz = O=C(OCc1ccccc1)*

Assays:
[1] = system: HL-60; assay: Cytoprotective activity against H2O2-induced necrosis in human HL60 cells incubated for 1 hr followed by H2O2 stimulation by LDH release assay; assay type: functional, cell-based; conditions: HL-60, 1 h
Outline: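 Necrosis of HL-60 cells induced by H2O2 and quantified as lactate dehydrogenase release from the cytosol; IC50 derived.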

[2] = system: H9c2; assay: Cytoprotective activity against TBHP-induced necrosis in rat H9c2 cells incubated for 4 hrs by LDH release assay; assay type: functional, cell-based; conditions: H9c2, 4 h
Outline: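 Rat cardiomyoblast H9c2 cells treated with TBHP (300 μM) with or without test compound; necrotic cell death quantified by LDH release assay.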

[3] = system: H9c2; assay: Cytotoxicity against rat H9c2 cells at 30 uM; assay type: cell-based; conditions: h9c2, 30 µM
[4] = system: Jurkat; assay: Cytoprotective activity against Z-VAD-induced necroptosis in human Jurkat cells assessed as increase in cell viability at 30 uM incubated for 1 hr followed by Z-VAD stimulation by phase contrast microscopy; assay type: functional, cell-based
Outline: (§1)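 Jurkat necroptosis induced with FasL (100 ng/mL, 20 h) together with Z-VAD (100 μM) or cycloheximide (5 μM). Test agents were run at 10 μM alongside a necroptosis inhibitor at 30 μM. Viability read by AlamarBlue; morphology examined by phase-contrast imaging.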

[5] = system: HL-60; assay: Cytoprotective activity against H2O2-induced necrosis in human HL60 cells assessed as increase in cell viability at 1 to 10 uM incubated for 1 hr followed by H2O2 stimulation measured after 3 hrs by Alamar blue assay; assay type: functional, cell-based
Outline: (§2)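 HL-60 cells treated with H2O2 (100 μM, 3 h) with or without various cell death inhibitors (cyclophilin D, PARP-1, necroptosis, autophagy). Viability read by AlamarBlue.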

[6] = system: Jurkat; assay: Cytoprotective activity against Z-VAD-induced necroptosis in human Jurkat cells assessed as increase in cell viability at 30 uM incubated for 1 hr followed by Z-VAD stimulation by Alamar blue assay; assay type: functional, cell-based; outline: as §1
[7] = system: Jurkat; assay: Cytoprotective activity against CHX-induced necroptosis in human Jurkat cells assessed as increase in cell viability at 30 uM incubated for 1 hr followed by CHX stimulation by Alamar blue assay; assay type: functional, cell-based; outline: as §1
[8] = system: Jurkat; assay: Cytoprotective activity against FasL-induced necroptosis in human Jurkat cells assessed as increase in cell viability at 30 uM incubated for 1 hr followed by FasL stimulation measured after 20 hrs by phase contrast microscopy; assay type: functional, cell-based; outline: as §1
[9] = system: Jurkat; assay: Cytoprotective activity against CHX-induced necroptosis in human Jurkat cells assessed as increase in cell viability at 30 uM incubated for 1 hr followed by CHX stimulation by phase contrast microscopy; assay type: functional, cell-based; outline: as §1
[10] = system: Jurkat; assay: Cytoprotective activity against FasL-induced necroptosis in human Jurkat cells assessed as increase in cell viability at 30 uM incubated for 1 hr followed by FasL stimulation measured after 20 hrs by Alamar blue assay; assay type: functional, cell-based; outline: as §1
[11] = system: HL-60; assay: Cytoprotective activity against H2O2-induced necrosis in human HL60 cells assessed as increase in cell viability at 10 to 100 uM incubated for 1 hr followed by H2O2 stimulation measured after 3 hrs by Alamar blue assay; assay type: functional, cell-based; outline: as §2
[12] = system: HL-60; assay: Cytoprotective activity against etoposide-induced apoptosis in human HL60 cells assessed as increase in cell viability at 100 uM incubated for 1 hr followed by etoposide stimulation measured after 4 hrs by Alamar blue assay; assay type: functional, cell-based
Outline: (§3)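 HL-60 cells given a death inducer with or without test agent (10 μM) or Z-VAD (100 μM). Inducers were actinomycin D 1 μM for 6 h, camptothecin 1 μM for 6 h, etoposide 100 μM for 4 h, FasL 100 ng/mL for 18 h, H2O2 100 μM for 3 h, and TBHP 30 μM for 3 h. Viability read by AlamarBlue.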

[13] = system: Jurkat; assay: Cytoprotective activity against FasL-induced apoptosis in human Jurkat cells assessed as increase in cell viability at 100 uM incubated for 1 hr followed by FasL stimulation measured after 18 hrs by Alamar blue assay; assay type: functional, cell-based
Outline: (§4)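 Jurkat cells exposed to FasL (100 ng/mL, 18 h) with or without test agent (10 μM) or Z-VAD (100 μM). Viability measured by AlamarBlue and morphology by phase-contrast imaging.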

[14] = system: Jurkat; assay: Cytoprotective activity against FasL-induced apoptosis in human Jurkat cells assessed as increase in cell viability at 100 uM incubated for 1 hr followed by FasL stimulation measured after 18 hrs by phase contrast microscopy; assay type: functional, cell-based; outline: as §4
[15] = system: HL-60; assay: Cytoprotective activity against camptothecin-induced apoptosis in human HL60 cells assessed as increase in cell viability at 100 uM incubated for 1 hr followed by camptothecin stimulation measured after 6 hrs by Alamar blue assay; assay type: functional, cell-based; outline: as §3
[16] = system: HL-60; assay: Cytoprotective activity against H2O2-induced necrosis in human HL60 cells assessed as increase in cell viability at 100 uM incubated for 1 hr followed by H2O2 stimulation measured after 3 hrs by Alamar blue assay; assay type: functional, cell-based; outline: as §3
[17] = system: HL-60; assay: Cytoprotective activity against H2O2-induced apoptosis in human HL60 cells assessed as increase in cell viability at 100 uM incubated for 1 hr followed by H2O2 stimulation measured after 4 hrs by Alamar blue assay; assay type: functional, cell-based
Outline: (§5)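 HL-60 cells exposed to low-level H2O2 (30 μM, 4 h) with or without test agent (10 μM) or Z-VAD (100 μM). Viability read by AlamarBlue; morphology by phase-contrast imaging.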

[18] = system: HL-60; assay: Cytoprotective activity against H2O2-induced apoptosis in human HL60 cells assessed as increase in cell viability at 100 uM incubated for 1 hr followed by H2O2 stimulation measured after 4 hrs by phase contrast microscopy; assay type: functional, cell-based; outline: as §5
[19] = system: HL-60; assay: Cytoprotective activity against TBHP-induced necrosis in human HL60 cells assessed as increase in cell viability at 100 uM incubated for 1 hr followed by TBHP stimulation measured after 3 hrs by Alamar blue assay; assay type: functional, cell-based
[20] = system: HL-60; assay: Cytoprotective activity against Fas ligand-induced apoptosis in human HL60 cells assessed as increase in cell viability at 100 uM incubated for 1 hr followed by Fas ligand stimulation measured after 18 hrs by Alamar blue assay; assay type: functional, cell-based; outline: as §3
[21] = system: HL-60; assay: Cytoprotective activity against actinomycin D-induced apoptosis in human HL60 cells assessed as increase in cell viability at 100 uM incubated for 1 hr followed by actinomycin D stimulation measured after 6 hrs by Alamar blue assay; assay type: functional, cell-based; outline: as §3
[22] = system: Heart; assay: Cardioprotective activity against Langendorff isolated Sprague-Dawley rat heart ischemia-reperfusion injury model assessed as improvement in LVDP at 0.3 uM administered for 10 mins as infusion followed by 30 mins of global ischemia and 60 mins of reperfusion; assay type: functional, tissue-based
Outline: (§6)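 Isolated rat hearts perfused in Langendorff mode with Krebs-Henseleit buffer. Compound (HCl salt) added to the perfusate for 10 min before no-flow global ischemia of 30 min, then 60 min reperfusion with flow restored. Left ventricular developed pressure recovery taken as heart function; creatine kinase released from myocardium taken as membrane integrity marker.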

[23] = system: Heart; assay: Cardioprotective activity against Langendorff isolated Sprague-Dawley rat heart ischemia-reperfusion injury model assessed as suppression of creatine kinase release at 0.3 uM administered for 10 mins as infusion followed by 30 mins of global ischemia and 60 mins of reperfusion; assay type: functional, tissue-based; outline: as §6
[24] = Stability in rat liver S9 fraction at 5 uM after 30 mins by HPLC method; assay type: ADME, subcellular; conditions: s9, 0.5 h
[25] = system: HL-60; assay: Cytoprotective activity against H2O2-induced necrosis in human HL60 cells assessed as increase in cell viability at 1 to 5 mM incubated for 1 hr followed by H2O2 stimulation measured after 3 hrs by Alamar blue assay; assay type: functional, cell-based; outline: as §2
[26] = system: Heart; assay: Cardioprotective activity against Langendorff isolated Sprague-Dawley rat heart ischemia-reperfusion injury model assessed as suppression of creatine kinase release at 3 uM administered for 10 mins as infusion followed by 30 mins of global ischemia and 60 mins of reperfusion; assay type: functional, tissue-based; outline: as §6
[27] = system: Heart; assay: Cardioprotective activity against Langendorff isolated Sprague-Dawley rat heart ischemia-reperfusion injury model assessed as improvement in LVDP at 3 uM administered for 10 mins as infusion followed by 30 mins of global ischemia and 60 mins of reperfusion; assay type: functional, tissue-based; outline: as §6
[28] = system: Rattus norvegicus; assay: Toxicity in Sprague-Dawley rat ischemia reperfusion-induced arrhythmia model assessed as mortality at 3 mg/kg, iv administered 1 min before reperfusion (reference value: 75%); assay type: organism-based; conditions: in vivo
[29] = system: Rattus norvegicus; assay: Cardioprotective activity against Sprague-Dawley rat ischemia reperfusion-induced arrhythmia model assessed as ventricular fibrillation time at 3 mg/kg, iv administered 5 mins before ischemia (reference value: 95.3 +/- 13 sec); assay type: functional
[30] = system: Rattus norvegicus; assay: Toxicity in Sprague-Dawley rat ischemia reperfusion-induced arrhythmia model assessed as mortality at 3 mg/kg, iv administered 5 mins before ischemia (reference value: 60%); assay type: organism-based; conditions: in vivo
[31] = system: Rattus norvegicus; assay: Cardioprotective activity against Sprague-Dawley rat ischemia reperfusion-induced arrhythmia model assessed as ventricular fibrillation time at 3 mg/kg, iv administered 1 min before reperfusion (reference value: 96.3 +/- 24.1 sec); assay type: functional
[32] = system: Rattus norvegicus; assay: Toxicity in Sprague-Dawley rat ischemia reperfusion-induced arrhythmia model assessed as mortality at 1 mg/kg, iv administered 5 mins before ischemia (reference value: 60%); assay type: organism-based; conditions: in vivo
[33] = system: Rattus norvegicus; assay: Cardioprotective activity against Sprague-Dawley rat ischemia reperfusion-induced arrhythmia model assessed as ventricular fibrillation time at 1 mg/kg, iv administered 5 mins before ischemia (reference value: 95.3 +/- 13 sec); assay type: functional

CN1C(=O)C(NCCCCO)=C(c2cn(C)c3ccccc23)C1=O
IC50 [1]: 1100 nM

CN1C(=O)C(c2c[nH]c3ccccc23)=C(c2cn(CCCN)c3ccccc23)C1=O
IC50 [2]: 3000 nM
Activity [3]: Toxic

CCCCNC1=C(c2cn(C)c3ccccc23)C(=O)N(C)C1=O
IC50 [1]: 420 nM

CCCCCCNC1=C(c2cn(C)c3ccccc23)C(=O)N(C)C1=O
IC50 [1]: 380 nM

CN1C(=O)C(NCCCN)=C(c2cn(C)c3ccccc23)C1=O
IC50 [1]: 1300 nM

CN1C(=O)C(NCCCO)=C(c2cn(C)c3ccccc23)C1=O
IC50 [1]: 1900 nM

CN1C(=O)C(Cc2c[nH]c3ccccc23)NC1=S (configuration not stated)
Activity [4]: Active
Activity [5]: inactive
Activity [6]: Active
Activity [7]: Active
Activity [8]: Active
Activity [9]: Active
Activity [10]: Active

O=C1NCCc2c(OCCCCN3CCCCC3)cccc21
Activity [11]: inactive

CN1C(=O)C(NCCO)=C(c2cn(C)c3ccccc23)C1=O
IC50 [1]: 1300 nM

COC(=O)C[C@H](NC(=O)[C@H](C)NC(=O)[C@@H](NC(=O)OCc1ccccc1)C(C)C)C(=O)O (Cbz-Val-Ala-Asp(OMe)-OH)
Activity [12]: Active
Activity [13]: Active
Activity [14]: Active
Activity [15]: Active
Activity [16]: inactive
Activity [17]: Active
Activity [18]: Active
Activity [19]: inactive
Activity [20]: Active
Activity [21]: Active

CCCNC1=C(c2cn(C)c3ccccc23)C(=O)N(C)C1=O
Activity [22]: Active
IC50 [2]: 4400 nM
Activity [23]: Active
Activity [3]: Non-Toxic
Stability [24]: Unstable
IC50 [1]: 440 nM

CN1C(=O)C(NCCN)=C(c2cn(C)c3ccccc23)C1=O [listing 1 of 2 here]
IC50 [2]: 4900 nM
Activity [3]: Non-Toxic
Stability [24]: Stable
IC50 [1]: 1000 nM

CN1C(=O)C(NCCCCN)=C(c2cn(C)c3ccccc23)C1=O
IC50 [1]: 1300 nM

Cn1cnc(N)c2ncnc1-2
Activity [25]: inactive

CNC1=C(c2cn(C)c3ccccc23)C(=O)N(C)C1=O
IC50 [1]: 910 nM

CN1C(=O)C(NCCN)=C(c2cn(C)c3ccccc23)C1=O [listing 2 of 2 here]
Activity [26]: Active
Activity [27]: Active

CN1C(=O)C(NCCN)=C(c2cn(C)c3ccccc23)C1=O.Cl
mortality [28]: 20%
Time [29]: 0 s
mortality [30]: 0%
Time [31]: 57 s
mortality [32]: 20%
Time [33]: 38.2 s
